Laboratory results taken from ChEMBL document CHEMBL3351628, “2,4,5-Trisubstituted thiazole derivatives: a novel and potent class of non-nucleoside inhibitors of wild type and mutant HIV-1 reverse transcriptase” (Eur J Med Chem, 2014).
Active and inactive are the calls of the source. The calls are words filed in the database; no cut-off is given here.

What was measured:
[1] = system: Human immunodeficiency virus 1; test: Antiviral activity against HIV1 harboring reverse transcriptase K103N/P225H double mutant infected in HEK293T cells transfected with plasmid VSV-G/pNL4-3.luc.R-E- assessed as inhibition of viral replication after 48 hrs by luciferase reporter gene assay; format: functional, organism-based, HEK-293T
How it was run: (§1)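 VSV-G-pseudotyped single-cycle virus: VSVG plasmid plus env-deficient pNL4-3.luc.R⁻E⁻ vector (wild type or RT-mutant) co-transfected into HEK 293T by calcium phosphate. Medium changed at 16 h, supernatant collected 48 h post-transfection, normalised by p24 ELISA to 0.2 ng p24/mL. HEK 293T targets seeded a day ahead; compound added 15 min before virus. Cells lysed 48 h post-infection, luciferase read. IC50 from dose–infectivity curves.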

[2] = system: Human immunodeficiency virus 1; test: Antiviral activity against HIV1 harboring reverse transcriptase K103N/P225H double mutant infected in HEK293T cells transfected with plasmid VSV-G/pNL4-3.luc.R-E- assessed as inhibition of viral replication after 48 hrs by luciferase reporter gene assay relative HIV1; format: functional, HEK-293T
[3] = system: Human immunodeficiency virus 1; test: Antiviral activity against HIV1 harboring reverse transcriptase K103N/G190A double mutant infected in HEK293T cells transfected with plasmid VSV-G/pNL4-3.luc.R-E- assessed as inhibition of viral replication after 48 hrs by luciferase reporter gene assay; format: functional, organism-based, HEK-293T; how it was run: as §1
[4] = system: Human immunodeficiency virus 1; test: Antiviral activity against HIV1 harboring reverse transcriptase K103N/G190A double mutant infected in HEK293T cells transfected with plasmid VSV-G/pNL4-3.luc.R-E- assessed as inhibition of viral replication after 48 hrs by luciferase reporter gene assay relative HIV1; format: functional, HEK-293T
[5] = system: Human immunodeficiency virus 1; test: Antiviral activity against HIV1 harboring reverse transcriptase K103N/V108I double mutant infected in HEK293T cells transfected with plasmid VSV-G/pNL4-3.luc.R-E- assessed as inhibition of viral replication after 48 hrs by luciferase reporter gene assay; format: functional, organism-based, HEK-293T; how it was run: as §1
[6] = system: Human immunodeficiency virus 1; test: Antiviral activity against HIV1 harboring reverse transcriptase K103N/V108I double mutant infected in HEK293T cells transfected with plasmid VSV-G/pNL4-3.luc.R-E- assessed as inhibition of viral replication after 48 hrs by luciferase reporter gene assay relative HIV1; format: functional, HEK-293T
[7] = system: Human immunodeficiency virus 1; test: Antiviral activity against HIV1 infected in 293T cells assessed as time of 50% failure; format: functional
[8] = system: Human immunodeficiency virus 1; test: Antiviral activity against wild type HIV1 infected in HEK293T cells transfected with plasmid VSV-G/pNL4-3.luc.R-E- assessed as inhibition of viral replication after 48 hrs by luciferase reporter gene assay; format: functional, organism-based, HEK-293T; how it was run: as §1
[9] = system: HEK-293T; test: Cytotoxicity against HEK293T cells at 10 uM after 48 hrs; format: cell-based; settings: human
How it was run: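 HEK 293T cells incubated 48 h with compound at final 10 μM under the antiviral culture conditions, without virus. Viability read with a cell proliferation assay kit.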

[10] = system: Human immunodeficiency virus 1; test: Antiviral activity against HIV1 harboring reverse transcriptase K103N mutant infected in HEK293T cells transfected with plasmid VSV-G/pNL4-3.luc.R-E- assessed as inhibition of viral replication after 48 hrs by luciferase reporter gene assay; format: functional, organism-based, HEK-293T; how it was run: as §1
[11] = system: Human immunodeficiency virus 1; test: Antiviral activity against HIV1 harboring reverse transcriptase K103N mutant infected in HEK293T cells transfected with plasmid VSV-G/pNL4-3.luc.R-E- assessed as inhibition of viral replication after 48 hrs by luciferase reporter gene assay relative HIV1; format: functional, HEK-293T
[12] = system: Human immunodeficiency virus 1; test: Antiviral activity against HIV1 harboring reverse transcriptase Y181C mutant infected in HEK293T cells transfected with plasmid VSV-G/pNL4-3.luc.R-E- assessed as inhibition of viral replication after 48 hrs by luciferase reporter gene assay; format: functional, organism-based, HEK-293T; how it was run: as §1
[13] = system: Human immunodeficiency virus 1; test: Antiviral activity against HIV1 harboring reverse transcriptase Y181C mutant infected in HEK293T cells transfected with plasmid VSV-G/pNL4-3.luc.R-E- assessed as inhibition of viral replication after 48 hrs by luciferase reporter gene assay relative HIV1; format: functional, HEK-293T
[14] = system: Human immunodeficiency virus 1; test: Antiviral activity against HIV1 harboring reverse transcriptase […]/K103N double mutant infected in HEK293T cells transfected with plasmid VSV-G/pNL4-3.luc.R-E- assessed as inhibition of viral replication after 48 hrs by luciferase reporter gene assay; format: functional, organism-based, HEK-293T; how it was run: as §1
[15] = system: Human immunodeficiency virus 1; test: Antiviral activity against HIV1 harboring reverse transcriptase […]/K103N double mutant infected in HEK293T cells transfected with plasmid VSV-G/pNL4-3.luc.R-E- assessed as inhibition of viral replication after 48 hrs by luciferase reporter gene assay relative HIV1; format: functional, HEK-293T
[16] = system: Human immunodeficiency virus 1; test: Antiviral activity against HIV1 harboring reverse transcriptase Y188L mutant infected in HEK293T cells transfected with plasmid VSV-G/pNL4-3.luc.R-E- assessed as inhibition of viral replication after 48 hrs by luciferase reporter gene assay; format: functional, organism-based, HEK-293T; how it was run: as §1
[17] = system: Human immunodeficiency virus 1; test: Antiviral activity against HIV1 harboring reverse transcriptase Y188L mutant infected in HEK293T cells transfected with plasmid VSV-G/pNL4-3.luc.R-E- assessed as inhibition of viral replication after 48 hrs by luciferase reporter gene assay relative HIV1; format: functional, HEK-293T
[18] = Retention time of the compound by HPLC analysis; format: physicochemical
[19] = system: Human immunodeficiency virus 1; test: Antiviral activity against HIV1 at 10 uM; format: functional, organism-based
[20] = Human immunodeficiency virus 1, HEK-293T, 48 h, read-out: IC50
[21] = Human immunodeficiency virus 1, HEK-293T, 48 h

With O=C1Nc2ccc(Cl)cc2[C@@](C#CC2CC2)(C(F)(F)F)O1 [EFAVIRENZ] the IC50 ([1]; hek-293t) was 160 nM, the “fold change (FC)” value [2] was 154 and the IC50 ([3]; hek-293t) was 56 nM. The “fold change (FC)” value [4] was 538, the IC50 ([5]; hek-293t) was 83 nM and the “fold change (FC)” value [6] was 79.8. For the same molecule, the Time [7] was 8.8 h, the IC50 [8, 20] was 0.84 nM and the Activity [9] was “Non-toxic”. The IC50 ([10]; hek-293t) was 58.8 nM, the “fold change (FC)” value [11] was 56 and the IC50 ([12]; hek-293t) was 5.65 nM. For the same molecule, the “fold change (FC)” value [13] was 5.4, the IC50 ([14]; hek-293t) was 2490 nM and the “fold change (FC)” value [15] was 2394. For the same molecule, the IC50 ([16]; hek-293t) was 480 nM and the “fold change (FC)” value [17] was 461.5.
For Cc1ccnc2c1NC(=O)c1cccnc1N2C1CC1 [NEVIRAPINE], the IC50 ([1]; hek-293t) was 5480 nM, the “fold change (FC)” value [2] was 177 and the IC50 [3, 21] was greater than 10000 nM. The “fold change (FC)” value [4] was greater than 322, the IC50 ([5]; hek-293t) was 2800 nM and the “fold change (FC)” value [6] was 90. The Time [7] was 8.3 h, the IC50 [8, 20] was 31 nM and the Activity [9] was “Non-toxic”. For the same molecule, the IC50 ([10]; hek-293t) was 16100 nM, the “fold change (FC)” value [11] was 519 and the IC50 ([12]; hek-293t) was 66700 nM. For the same molecule, the “fold change (FC)” value [13] was 2152, the IC50 [14, 21] was 5000 nM and the “fold change (FC)” value [15] was 161. The IC50 [16, 21] was greater than 10000 nM and the “fold change (FC)” value [17] was greater than 322.
In the case of COc1ccc(-c2nc(N(C)C)sc2Cc2ccccc2)cc1, the Retention_time [18] is reported as 35.28 min, the inhibition [19] is reported as “inactive” and the IC50 ([8]; hek-293t) is reported as “Not Active”. For the same molecule, the Activity [9] was “Non-toxic”.
Work on Cc1nnc(C(=O)NC(C)(C)c2nc(C(=O)NCc3ccc(F)cc3)c(O)c(=O)n2C)o1 [RALTEGRAVIR] yielded a Time [7] of 12 h.
For Cc1cn([C@H]2C[C@H](N=[N+]=[N-])[C@@H](CO)O2)c(=O)[nH]c1=O [ZIDOVUDINE], the Time [7] was 7.7 h.
For COc1ccc(CNc2nc(-c3ccccc3F)c(Cc3ccccc3)s2)cc1, the IC50 [1, 21] was 4810 nM, the “fold change (FC)” value [2] was 77.6 and the IC50 [3, 21] was 160 nM. The “fold change (FC)” value [4] was 2.6, the IC50 [5, 21] was 4730 nM and the “fold change (FC)” value [6] was 76.3. The Retention_time [18] was 24.29 min, the Time [7] was 8.6 h and the IC50 [8, 20] was 62 nM. The Activity [9] was “Non-toxic”, the IC50 [10, 21] was 540 nM and the “fold change (FC)” value [11] was 8.7. For the same molecule, the IC50 [12, 21] was 1260 nM, the “fold change (FC)” value [13] was 20.3 and the IC50 [14, 21] was 5240 nM. For the same molecule, the “fold change (FC)” value [15] was 84.5, the IC50 [16, 21] was greater than 10000 nM and the “fold change (FC)” value [17] was greater than 161.
With COc1ccc(-c2nc(NCc3ccc(N(C)C)cc3)sc2Cc2ccccc2)cc1 the Retention_time [18] was 33.97 min, the IC50 [8, 20] was 870 nM and the Activity [9] was “Non-toxic”. For the same molecule, the IC50 [10, 21] was 65700 nM, the “fold change (FC)” value [11] was 76 and the IC50 [12, 21] was 71600 nM. For the same molecule, the “fold change (FC)” value [13] was 82.
With COc1ccc(CNc2nc(-c3ccc(F)cc3F)c(Cc3ccccc3)s2)cc1 the IC50 [1, 21] was 3590 nM, the “fold change (FC)” value [2] was 56.1 and the IC50 [3, 21] was 400 nM. For the same molecule, the “fold change (FC)” value [4] was 6.3, the IC50 [5, 21] was 1840 nM and the “fold change (FC)” value [6] was 28.8. It also gave a Retention_time [18] of 17.37 min, a Time [7] of 8.6 h and an IC50 [8, 20] of 64 nM. For the same molecule, the Activity [9] was “Non-toxic”, the IC50 [10, 21] was 410 nM and the “fold change (FC)” value [11] was 6.4. For the same molecule, the IC50 [12, 21] was 1460 nM, the “fold change (FC)” value [13] was 22.8 and the IC50 [14, 21] was 5360 nM. The “fold change (FC)” value [15] was 83.8, the IC50 [16, 21] was greater than 10000 nM and the “fold change (FC)” value [17] was greater than 156.
With CCN(CC)c1nc(-c2ccc(O)cc2)c(Cc2ccccc2)s1 the Retention_time [18] was 19.11 min, the IC50 [8, 20] was 4400 nM and the Activity [9] was “Non-toxic”.
With COc1ccc(CN(C)c2nc(-c3ccc(OC)cc3)c(Cc3ccccc3)s2)cc1 the Retention_time [18] was 47.61 min, the IC50 [8, 20] was 370 nM and the Activity [9] was “Non-toxic”.
With COc1ccc(CNc2nc(-c3ccc(Cl)cc3Cl)c(Cc3ccccc3)s2)cc1 the Retention_time [18] was 53.29 min, the IC50 [8, 20] was 140 nM and the Activity [9] was “Non-toxic”.
With COc1ccc(-c2nc(NCc3ccc(O)cc3)sc2Cc2ccccc2)cc1 the Retention_time [18] was 16.52 min, the IC50 [8, 20] was 640 nM and the Activity [9] was “Non-toxic”. The IC50 [10, 21] was 8380 nM, the “fold change (FC)” value [11] was 13 and the IC50 [12, 21] was 6630 nM. For the same molecule, the “fold change (FC)” value [13] was 10.
With COc1ccc(-c2nc(NCc3ccccc3OC)sc2Cc2ccccc2)cc1 the Retention_time [18] was 34.78 min, the IC50 [8, 20] was 6970 nM and the Activity [9] was “Non-toxic”.
With COc1ccc(-c2nc(NCc3cc([N+](=O)[O-])ccc3O)sc2Cc2ccccc2)cc1 the Retention_time [18] was 45.27 min, the IC50 [8, 20] was 5200 nM and the Activity [9] was “Non-toxic”.
With COc1ccc(-c2nc(NCc3ccco3)sc2Cc2ccccc2)cc1 the Retention_time [18] was 19.65 min, the IC50 [8, 20] was 1000 nM and the Activity [9] was “Non-toxic”.
For COc1ccc(-c2nc(NCc3ccccc3)sc2Cc2ccccc2)cc1, the Retention_time [18] was 28.1 min, the IC50 [8, 20] was 650 nM and the Activity [9] was “Non-toxic”.
In the case of COc1ccc(CNc2nc(-c3ccccc3Cl)c(Cc3ccccc3)s2)cc1, the IC50 [1, 21] is reported as 780 nM, the “fold change (FC)” value [2] is reported as 17 and the IC50 [3, 21] is reported as 4180 nM. The “fold change (FC)” value [4] was 90.9, the IC50 [5, 21] was 820 nM and the “fold change (FC)” value [6] was 17.8. It also gave a Retention_time [18] of 26.43 min, a Time [7] of 9 h and an IC50 [8, 20] of 46 nM. For the same molecule, the Activity [9] was “Non-toxic”, the IC50 [10, 21] was 240 nM and the “fold change (FC)” value [11] was 5.2. For the same molecule, the IC50 [12, 21] was 790 nM, the “fold change (FC)” value [13] was 17.2 and the IC50 [14, 21] was 5110 nM. The “fold change (FC)” value [15] was 111, the IC50 [16, 21] was greater than 10000 nM and the “fold change (FC)” value [17] was greater than 217.
With COc1ccc(CNc2nc(-c3ccc(OC)cc3)c(Cc3ccccc3)s2)cc1 the Retention_time [18] was 29.14 min, the IC50 [8, 20] was 310 nM and the Activity [9] was “Non-toxic”.
